According to ChEMBL document CHEMBL4130485, “Inhibitors of Yellow Fever Virus replication based on 1,3,5-triphenyl-4,5-dihydropyrazole scaffold: Design, synthesis and antiviral evaluation” (Eur J Med Chem, 2017):

Columns and labels:
[1] = Selectivity index, ratio of CC50 for bovine MDBK cells to EC50 for Bovine viral diarrhea virus NADL ATCC VR 534; assay type: toxicity; details: cattle, read-out: Ratio CC50/EC50
Procedure, shortened: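 Selectivity index calculated as MDBK CC50 divided by BVDV EC50, both by MTT.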

[2] = Cytotoxicity against golden hamster BHK21 cells assessed as decrease in cell viability after 72 hrs by MTT assay; assay type: cell-based, Mesocricetus auratus, BHK-21
Procedure, shortened: (§1)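 Uninfected MDBK (6×10^5 cells/mL, 10% horse serum) or BHK (1×10^6 cells/mL, 10% FBS) cells in MEM-Earle with serial compound dilutions at 37 °C, 5% CO2, run in parallel with the antiviral assays. Viability read by MTT after 72 h. CC50 by linear regression; mean of three determinations.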

Yellow fever virus [3] = assay: Antiviral activity against Yellow fever virus 17D vaccine (Stamaril Pasteur J07B01) infected in golden hamster BHK21 cells assessed as protection against virus-induced cytopathic effect after 3 to 4 days by MTT assay; assay type: functional, organism-based; details: BHK-21
Procedure, shortened: (§2)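 BHK-21 cells (MDBK for BVDV) seeded at 5×10^4 (BHK) or 3×10^4 (MDBK) cells/well and grown overnight to confluence. Infected at m.o.i. 0.01 in maintenance MEM-Earle with 0.5% inactivated FBS. Serial compound dilutions added 2 h later (final 100, 20, 4, 0.8 µM; DMSO ≤0.1%). Viability read by MTT after 3–4 days at 37 °C. EC50 obtained by linear regression against untreated controls; mean of three determinations.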

[4] = Selectivity index, ratio of CC50 for golden hamster BHK21 cells to EC50 for Yellow fever virus 17D; assay type: toxicity; details: read-out: Ratio CC50/EC50
Procedure, shortened: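 Selectivity index calculated as BHK-21 CC50 divided by YFV EC50, both from MTT assays.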

dengue virus type 2 = assay: Antiviral activity against Dengue virus type 2 clinical isolate infected in golden hamster BHK21 cells assessed as protection against virus-induced cytopathic effect after 3 to 4 days by MTT assay; assay type: functional, organism-based; details: BHK-21; procedure, shortened: as §2
West Nile virus = assay: Antiviral activity against West Nile virus clinical isolate infected in golden hamster BHK21 cells assessed as protection against virus-induced cytopathic effect after 3 to 4 days by MTT assay; assay type: functional, organism-based; details: BHK-21; procedure, shortened: as §2
[5] = Cytotoxicity against bovine MDBK cells assessed as decrease in cell viability after 72 hrs by MTT assay; assay type: cell-based, Bos taurus; details: cattle; procedure, shortened: as §1
[6] = test system: Bovine viral diarrhea virus 1; assay: Antiviral activity against Bovine viral diarrhea virus NADL ATCC VR 534 infected in bovine MDBK cells assessed as protection against virus-induced cytopathic effect after 3 to 4 days by MTT assay; assay type: functional, organism-based, Bovine viral diarrhea virus 1-NADL; details: Bovine viral diarrhea virus isolates and strains, ATCC VR 534, MDBK; procedure, shortened: as §2
[7] = Cytotoxicity against human MT4 cells assessed as decrease in cell viability after 96 hrs by MTT assay; assay type: cell-based
Procedure, shortened: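 Exponentially growing MT-4 cells seeded at 1×10^5 cells/mL in RPMI-1640 with 10% FBS and incubated with serial compound dilutions at 37 °C, 5% CO2. Viability read by MTT after 96 h. CC50 by linear regression versus untreated controls.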

[8] = test system: Human immunodeficiency virus 1; assay: Antiviral activity against HIV1 3B infected in human MT4 cells assessed as protection against virus-induced cytopathic effect after 4 days by MTT assay; assay type: functional, organism-based; details: Human immunodeficiency virus 1, 3B, MT4, 96 h
Procedure, shortened: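 MT-4 cells (1×10^4/well) in RPMI with serial compound dilutions, infected with 100 CCID50 HIV-1 (m.o.i. 0.01). Viability read by MTT after 4 days at 37 °C. EC50 for 50% protection from cytopathicity obtained by linear regression versus untreated controls; mean of three determinations.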

[9] = test system: Mammalian orthoreovirus 1; assay: Antiviral activity against Reovirus 1 infected in golden hamster BHK21 cells assessed as protection against virus-induced cytopathic effect after 3 to 4 days by MTT assay; assay type: functional, organism-based; details: Mammalian orthoreovirus 1, BHK-21; procedure, shortened: as §2
[10] = Cytotoxicity against African green monkey Vero 76 cells assessed as decrease in cell viability after 48 to 96 hrs by MTT assay; assay type: cell-based; details: chlorocebus sabaeus
Procedure, shortened: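 Vero 76 cells seeded at 5×10^5 cells/mL in D-MEM with 10% FBS and incubated with serial compound dilutions at 37 °C, 5% CO2. Viability read by MTT after 48–96 h. CC50 by linear regression versus untreated controls.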

[11] = Antiviral activity against Human enterovirus B Faulkner ATCC VR 185 infected in African green monkey Vero 76 cells assessed as protection against virus-induced cytopathic effect after 3 days by crystal violet staining-based plaque reduction assay; assay type: functional, cell-based; details: Faulkner ATCC VR 185, Vero 76, 72 h
Enterovirus C = assay: Antiviral activity against Enterovirus C Sabin […] infected in African green monkey Vero 76 cells assessed as protection against virus-induced cytopathic effect after 2 days by crystal violet staining-based plaque reduction assay; assay type: functional, organism-based; details: Vero 76, 48 h
Vaccinia virus = assay: Antiviral activity against Vaccinia virus Lister ATCC VR 1549 infected in African green monkey Vero 76 cells assessed as protection against virus-induced cytopathic effect after 3 days by crystal violet staining-based plaque reduction assay; assay type: functional, organism-based; details: Orthopoxvirus vaccinia, ATCC VR 1549, Vero 76, 72 h
Human alphaherpesvirus 1 = assay: Antiviral activity against Human herpesvirus 1 KOS ATCC VR 1493 infected in African green monkey Vero 76 cells assessed as protection against virus-induced cytopathic effect after 3 days by crystal violet staining-based plaque reduction assay; assay type: functional, organism-based; details: Human alphaherpesvirus 1, KOS, Vero 76, 72 h
[12] = test system: Vesicular stomatitis Indiana virus; assay: Antiviral activity against Vesicular stomatitis virus Indiana ATCC VR 158 infected in African green monkey Vero 76 cells assessed as protection against virus-induced cytopathic effect after 2 days by crystal violet staining-based plaque reduction assay; assay type: functional, organism-based; details: ATCC VR 158, Vero 76, 48 h
Human orthopneumovirus = assay: Antiviral activity against Human respiratory syncytial virus A2 ATCC VR 1540 infected in African green monkey Vero 76 cells assessed as protection against virus-induced cytopathic effect after 5 days by crystal violet staining-based plaque reduction assay; assay type: functional, organism-based; details: ATCC VR 1540, Vero 76, 120 h
Yellow fever virus [13] = assay: Potency index, ratio of azauridine EC50 to compound EC50 for Yellow fever virus 17D vaccine (Stamaril Pasteur J07B01); assay type: functional
[14] = Selectivity index, ratio of CC50 for African green monkey Vero 76 cells to EC50 for Human coxsackievirus B5 Faulkner; assay type: toxicity; details: read-out: Ratio CC50/EC50
Procedure, shortened: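 Selectivity index calculated as Vero 76 CC50 (MTT) divided by CVB-5 plaque-reduction EC50.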

Compound	selectivity ratio [1]	CC50 at 72 h [2]	EC50 (Yellow fever virus [3])	selectivity ratio [4]	EC50 (dengue virus type 2)	EC50 (West Nile virus)	CC50 at 72 h [5]	EC50 [6]	CC50 at 96 h [7]	EC50 [8]	EC50 [9]	CC50 [10]	EC50 [11]	EC50 (Enterovirus C)	EC50 (Vaccinia virus)	EC50 (Human alphaherpesvirus 1)	EC50 [12]	EC50 (Human orthopneumovirus)	Ratio EC50 (Yellow fever virus [13])	selectivity ratio [14]
NS(=O)(=O)c1ccc(N2N=C(c3ccc(OCc4ccccc4)cc3)CC2c2ccc(Cl)cc2)cc1 (stereo not drawn)	3.6	15 to 16 µM	1.9 µM	7.9	> 15 µM	> 15 µM	16 µM	4.5 µM	70 µM	> 70 µM	> 16 µM	82 µM	> 82 µM	> 82 µM	> 82 µM	> 82 µM	> 82 µM	> 82 µM	10	
Cc1cccc(C2CC(c3ccc(OCc4ccccc4)cc3)=NN2c2ccc(S(N)(=O)=O)cc2)c1 (stereo not drawn)	4.5	8 to 9 µM	1.8 µM	5	> 9 µM	> 9 µM	56 µM	12.5 µM	44 µM	> 44 µM	> 8 µM	100 µM	8 µM	> 100 µM	> 100 µM	> 100 µM	> 100 µM	> 100 µM	10	12.5
NS(=O)(=O)c1ccc(N2N=C(c3ccc(Oc4ccccc4)cc3)CC2c2ccccc2F)cc1 (stereo not drawn)		32 to 34 µM	1.9 µM	17.9	> 34 µM	> 34 µM	36 µM	> 36 µM	36 µM	> 36 µM	> 32 µM	96 µM	7 µM	> 96 µM	> 96 µM	> 96 µM	> 96 µM	> 96 µM	10	13.7
NC(=O)c1ncn([C@@H]2O[C@H](CO)[C@@H](O)[C@H]2O)n1 [RIBAVIRIN]	3						62 µM	20 µM				> 100 µM						1.2 µM		
NS(=O)(=O)c1ccc(N2N=C(c3ccc(Oc4ccccc4)cc3)CC2c2cccc(F)c2)cc1 (stereo not drawn)		10 to 11 µM	1.8 µM	5.6	> 10 µM	> 10 µM	12 µM	> 12 µM	25 µM	> 25 µM	> 11 µM	28 µM	4.2 µM	> 28 µM	> 28 µM	> 28 µM	> 28 µM	> 28 µM	10	6.7
Cc1cc(CCCOc2c(C)cc(-c3noc(C(F)(F)F)n3)cc2C)on1 [PLECONARIL]												83 µM	0.005 µM	2.7 µM						16000
NS(=O)(=O)c1ccc(N2N=C(c3ccc(Oc4ccccc4)cc3)CC2c2ccc(Cl)cc2)cc1 (stereo not drawn)		7 to 8 µM	1.9 µM	4.2	> 8 µM	> 8 µM	19 µM	> 19 µM	9 µM	> 9 µM	> 7 µM	88 µM	> 88 µM	> 88 µM	> 88 µM	> 88 µM	> 88 µM	> 88 µM	10	
NS(=O)(=O)c1ccc(N2N=C(c3ccc(OCc4ccccc4)cc3)CC2c2ccccc2Cl)cc1 (stereo not drawn)	6.9	12 µM	1.9 µM	6.3	> 12 µM	> 12 µM	52 µM	7.5 µM	26 µM	> 26 µM	> 12 µM	92 µM	> 92 µM	> 92 µM	> 92 µM	> 92 µM	> 92 µM	> 92 µM	10	
NS(=O)(=O)c1ccc(N2N=C(c3ccc(Oc4ccccc4)cc3)CC2c2ccccc2Cl)cc1 (stereo not drawn)		8 to 9 µM	1.8 µM	5	> 9 µM	> 9 µM	5 µM	> 5 µM	40 µM	> 40 µM	> 8 µM	29 µM	10.5 µM	> 29 µM	> 29 µM	> 29 µM	> 29 µM	> 29 µM	10	2.8
NS(=O)(=O)c1ccc(N2N=C(c3ccc(Oc4ccccc4)cc3)CC2c2ccc(F)cc2)cc1 (stereo not drawn)		8 to 9 µM	1.8 µM	5	> 9 µM	> 9 µM	6 µM	> 6 µM	33 µM	> 33 µM	> 8 µM	25 µM	6 µM	> 25 µM	> 25 µM	> 25 µM	> 25 µM	> 25 µM	10	4.2
NS(=O)(=O)c1ccc(N2N=C(c3ccc(OCc4ccccc4)cc3)CC2c2cccc(Cl)c2)cc1 (stereo not drawn)	7.3	45 to 47 µM	2 µM	22.5	> 45 µM	> 45 µM	40 µM	5.5 µM	36 µM	11 µM	> 47 µM	85 µM	> 85 µM	> 85 µM	> 85 µM	> 85 µM	> 85 µM	> 85 µM	10	
NS(=O)(=O)c1ccc(N2N=C(c3ccc(Oc4ccccc4)cc3)CC2c2cccc(Cl)c2)cc1 (stereo not drawn)		9 to 10 µM	2.2 µM	4.5	> 10 µM	> 10 µM	6 µM	> 6 µM	8 µM	> 8 µM	> 9 µM	88 µM	> 88 µM	> 88 µM	> 88 µM	> 88 µM	> 88 µM	> 88 µM	10	
